From ChEMBL document CHEMBL1123266, “Antibacterial activity of phosphono dipeptides related to alafosfalin” (J Med Chem, 1986)
≈ marks a conversion by molar mass, not a printed value.

Tests used:
Bacillus subtilis [1] = experiment: Concentration (IC50) to inhibit the growth of Bacillus subtilis; type: functional, organism-based
In short: (§1)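 Broth dilution in a defined liquid peptide medium lacking antagonists of small peptide mimetics. Inocula were overnight cultures grown in this medium at 37 °C and diluted to about 4 × 10^6 cfu/mL. Compound was tested as a doubling dilution series, final 0.065–512 μg/mL, incubated overnight at 37 °C. Turbidity was read, and IC50 is the concentration reducing 24-h growth to 50% of control.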

Escherichia coli [2] = experiment: Minimum inhibitory concentration (MIC) to control the growth of Escherichia coli strain PCM 2057; type: functional
In short: (§2)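 Doubling dilutions of compound were made in a defined liquid peptide medium free of peptide-mimetic antagonists, final 0.065–512 μg/mL. The inoculum was an overnight 37 °C culture diluted to about 4 × 10^6 cfu/mL, incubated overnight at 37 °C. Non-turbid samples were subcultured (0.1 mL) onto solid peptide-medium agar and incubated overnight at 37 °C to assign MIC.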

Escherichia coli [3] = experiment: Concentration (IC50) to inhibit the growth of Escherichia coli.; type: functional, organism-based; in short: as §1
Klebsiella aerogenes [4] = experiment: Concentration (IC50) to inhibit the growth of Klebsiella aerogenes.; type: functional, organism-based; in short: as §1
Klebsiella aerogenes [5] = experiment: Minimum inhibitory concentration (MIC) to control the growth of Klebsiella aerogenes strain PCM 2063; type: functional; in short: as §2
Staphylococcus aureus [6] = experiment: Concentration (IC50) to inhibit the growth of Staphylococcus aureus.; type: functional, organism-based; in short: as §1
Staphylococcus aureus [7] = experiment: Minimum inhibitory concentration (MIC) to control the growth of Staphylococcus aureus strain PCM 2054.; type: functional; in short: as §2
Serratia marcescens [8] = experiment: Concentration (IC50) to inhibit the growth of Serratia marcescens.; type: functional, organism-based; in short: as §1
Serratia marcescens [9] = experiment: Minimum inhibitory concentration (MIC) to control the growth of Serratia marcescens strain PCM 549.; type: functional; in short: as §2
Enterococcus faecalis [10] = experiment: Concentration (IC50) to inhibit the growth of Streptococcus faecalis.; type: functional, organism-based; in short: as §1
Enterococcus faecalis [11] = experiment: Minimum inhibitory concentration (MIC) to control the growth of Streptococcus faecalis strain PCM 896; type: functional; in short: as §2
Bacillus subtilis [12] = experiment: Minimum inhibitory concentration (MIC) to control the growth of Bacillus subtilis strain PCM 1949.; type: functional; in short: as §2

Row | SMILES | IC50 (Bacillus subtilis [1]) [µg/mL] | MIC (Escherichia coli [2]) [µg/mL] | IC50 (Escherichia coli [3]) [µg/mL] | IC50 (Klebsiella aerogenes [4]) [µg/mL] | MIC (Klebsiella aerogenes [5]) [µg/mL] | IC50 (Staphylococcus aureus [6]) [µg/mL] | MIC (Staphylococcus aureus [7]) [µg/mL] | IC50 (Serratia marcescens [8]) [µg/mL] | MIC (Serratia marcescens [9]) [µg/mL] | IC50 (Enterococcus faecalis [10]) [µg/mL] | MIC (Enterococcus faecalis [11]) [µg/mL] | MIC (Bacillus subtilis [12]) [µg/mL]
1 | CC(C)CC(N)C(=O)NC(C1CCCCC1)P(=O)(O)O (stereo unspecified) | > 512 | > 512 | > 512 | > 512 | > 512 | > 512 | > 512 | > 512 | > 512 | > 512 | > 512 | > 512
2 | CC(N)C(=O)NC(C12CC3CC(CC(C3)C1)C2)P(=O)(O)O (stereo unspecified) | > 512 | > 512 | > 512 | > 512 | > 512 | > 512 | > 512 | > 512 | > 512 | > 512 | > 512 | > 512
3 | CC(N)C(=O)NC(C1CC1)P(=O)(O)O (stereo unspecified) | > 512 | > 512 | > 512 | > 512 | > 512 | > 512 | > 512 | > 512 | > 512 | > 512 | > 512 | > 512
4 | CC(C)CC(N)C(=O)NC(CCC(=O)O)P(=O)(O)O (stereo unspecified) | 14 (≈ 47.3 µM) | 128 (≈ 432 µM) | 18 (≈ 60.8 µM) | 22 (≈ 74.3 µM) | 128 (≈ 432 µM) | 128 (≈ 432 µM) | > 512 | 16 (≈ 54 µM) | > 512 | 32 (≈ 108 µM) | > 512 | 128 (≈ 432 µM)
5 | CC(N)C(=O)NC(C(C)C)P(=O)(O)O (stereo unspecified) | > 512 | > 512 | > 512 | > 512 | > 512 | 6.8 (≈ 30.3 µM) | > 512 | > 512 | > 512 | 0.09 (≈ 0.401 µM) | > 512 | > 512
6 | CC(C)CC(N)C(=O)NC(C(C)(C)C)P(=O)(O)O (stereo unspecified) | > 512 | > 512 | > 512 | > 512 | > 512 | > 512 | > 512 | > 512 | > 512 | > 512 | > 512 | > 512
7 | CC(=O)OCC(NC(=O)C(C)N)P(=O)(O)O (stereo unspecified) | > 512 | > 512 | > 512 | 96 (≈ 378 µM) | > 512 | 0.065 (≈ 0.256 µM) | > 512 | > 512 | > 512 | 512 (≈ 2010 µM) | > 512 | > 512
8 | CC(C)CC(N)C(=O)NC(C12CC3CC(CC(C3)C1)C2)P(=O)(O)O (stereo unspecified) | > 512 | > 512 | > 512 | > 512 | > 512 | > 512 | > 512 | > 512 | > 512 | > 512 | > 512 | > 512
9 | CC(C)CC(N)C(=O)N1CCCC1P(=O)(O)O (stereo unspecified) | > 512 | 128 (≈ 484 µM) | 70 (≈ 265 µM) | 154 (≈ 583 µM) | 256 (≈ 969 µM) | 35 (≈ 132 µM) | 64 (≈ 242 µM) | 83 (≈ 314 µM) | 512 (≈ 1940 µM) | 42 (≈ 159 µM) | > 512 | > 512
10 | CC(=O)OCC(NC(=O)C(N)CC(C)C)P(=O)(O)O (stereo unspecified) | 1.4 (≈ 4.73 µM) | > 512 | > 512 | > 512 | > 512 | > 512 | > 512 | > 512 | > 512 | 0.065 (≈ 0.219 µM) | > 512 | > 512
11 | CC(N)C(=O)NC(CCC(=O)O)P(=O)(O)O (stereo unspecified) | 14 (≈ 55.1 µM) | 64 (≈ 252 µM) | 5.6 (≈ 22 µM) | 4.8 (≈ 18.9 µM) | 128 (≈ 504 µM) | 1.8 (≈ 7.08 µM) | 256 (≈ 1010 µM) | 0.065 (≈ 0.256 µM) | > 512 | 32 (≈ 126 µM) | > 512 | 16 (≈ 62.9 µM)
12 | CC(N)C(=O)N1CCCC1P(=O)(O)O (stereo unspecified) | > 512 | > 512 | > 512 | > 512 | > 512 | > 512 | > 512 | > 512 | > 512 | > 512 | > 512 | > 512
13 | CC(C)CC(N)C(=O)NC(C)P(=O)(O)O (stereo unspecified) | 4 (≈ 16.8 µM) | 8 (≈ 33.6 µM) | 0.09 (≈ 0.378 µM) | 1.6 (≈ 6.72 µM) | > 512 | 8 (≈ 33.6 µM) | 32 (≈ 134 µM) | 0.1 (≈ 0.42 µM) | 0.5 (≈ 2.1 µM) | 2 (≈ 8.4 µM) | > 512 | 16 (≈ 67.2 µM)
